The record followed here is ChEMBL document CHEMBL5331127, “Discovery of ARD-2051 as a Potent and Orally Efficacious Proteolysis Targeting Chimera (PROTAC) Degrader of Androgen Receptor for the Treatment of Advanced Prostate Cancer” (J Med Chem, 2023).

Data set [1] concerns the target T1, Androgen receptor (Homo sapiens) (UniProt P10275).
T1 sequence (whole entry): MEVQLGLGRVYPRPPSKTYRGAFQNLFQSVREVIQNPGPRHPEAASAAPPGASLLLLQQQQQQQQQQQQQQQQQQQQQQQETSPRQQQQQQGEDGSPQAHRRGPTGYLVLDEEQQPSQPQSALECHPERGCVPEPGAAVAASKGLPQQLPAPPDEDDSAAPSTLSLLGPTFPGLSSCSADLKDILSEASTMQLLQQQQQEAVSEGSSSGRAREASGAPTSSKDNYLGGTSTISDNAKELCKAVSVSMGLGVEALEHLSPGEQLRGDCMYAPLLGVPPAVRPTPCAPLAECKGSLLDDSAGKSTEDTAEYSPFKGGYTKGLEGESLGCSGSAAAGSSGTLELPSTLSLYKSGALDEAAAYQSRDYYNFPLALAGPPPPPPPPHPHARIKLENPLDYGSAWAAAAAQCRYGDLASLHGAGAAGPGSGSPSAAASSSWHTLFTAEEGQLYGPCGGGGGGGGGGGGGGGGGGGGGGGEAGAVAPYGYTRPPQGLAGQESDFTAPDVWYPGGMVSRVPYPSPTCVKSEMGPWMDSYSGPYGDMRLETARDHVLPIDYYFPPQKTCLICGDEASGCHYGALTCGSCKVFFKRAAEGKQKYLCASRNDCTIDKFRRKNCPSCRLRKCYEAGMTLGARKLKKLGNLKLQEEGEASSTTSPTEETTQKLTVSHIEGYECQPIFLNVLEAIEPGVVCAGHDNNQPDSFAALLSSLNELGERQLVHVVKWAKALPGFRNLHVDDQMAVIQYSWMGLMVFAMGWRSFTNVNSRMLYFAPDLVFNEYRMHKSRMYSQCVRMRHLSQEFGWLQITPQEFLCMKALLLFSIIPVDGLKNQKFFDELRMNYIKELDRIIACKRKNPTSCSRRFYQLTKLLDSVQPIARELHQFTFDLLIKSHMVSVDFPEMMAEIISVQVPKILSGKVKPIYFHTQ
Description: Induction of androgen receptor degradation in human VCaP cells at 1 uM after 24 hrs by Western blotting analysis relative to control. It counts as cell-based. The method, boiled down: (§1)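 VCaP cells treated for 24 h at 10, 100 or 1000 nM. AR protein measured by Western blotting.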
Background: Immunoblotting shows a protein as a band on a membrane.

In data set [2] the target is T1, Androgen receptor (Homo sapiens). In words: Induction of androgen receptor degradation in human VCaP cells at 0.01 uM after 24 hrs by Western blotting analysis relative to control. The data set is classed as cell-based. The method, boiled down:
as §1

Data set [3] has the same target. In words: Induction of androgen receptor degradation in human VCaP cells at 0.1 uM after 24 hrs by Western blotting analysis relative to control. It counts as cell-based. The essentials:
as §1

The nature of data set [4]: Drug concentration in ICR mouse plasma at 10 mg/kg, po measured after 6 hrs. The data set is classed as ADME, organism-based. The essentials:
(§2)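 Mice given a single 10 mg/kg dose by oral gavage, 3 mice per time point. Plasma drug levels measured at 1, 3, 6 and 24 h; mean ± SD reported.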

Data set [5] in a line: Drug concentration in ICR mouse plasma at 10 mg/kg, po measured after 3 hrs. It counts as ADME, organism-based. The essentials: as §2
A short description of data set [6]: Drug concentration in ICR mouse plasma at 10 mg/kg, po measured after 1 hr. The data set is classed as ADME, organism-based. The method, boiled down: as §2
The target in data set [7] is T1, Androgen receptor (Homo sapiens). In words: Displacement of Fluormone AL Green from androgen receptor LBD (unknown origin) at 1 uM incubated for 4 hrs by fluorescence polarization assay relative to control. (In general: Polarisation of emitted light reports the rotation of a fluorescent probe.)
For another data set, the target named is T2, Androgen receptor (Homo sapiens, UniProt P10275).
T2 sequence (P10275 whole entry): T1 sequence (whole entry)
Description: Displacement of Fluormone AL Green from androgen receptor LBD (unknown origin) incubated for 4 hrs by fluorescence polarization assay.

In a further data set the test system is LNCaP. Description: Growth inhibition in human LNCaP cells incubated for 4 days by WST-8 assay relative to control. Particulars: time 4 day. The data set is classed as functional. The method, boiled down: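 LNCaP cells grown in RPMI 1640 with 10% FBS, treated for 4 days. Viability read by WST-8 assay.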
A general note: Tetrazolium assays rely on reduction of a dye to a coloured formazan, in cell work by metabolically active cells.

The nature of data set [8]: Drug concentration in ICR mouse plasma at 10 mg/kg, po measured after 24 hrs. It counts as ADME, organism-based. The essentials: as §2
A further data set has as its system VCaP. In words: Growth inhibition in human VCaP cells incubated for 4 days by WST-8 assay relative to control. The data set is classed as functional. Particulars: time 4 day. The method, boiled down:
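VCaP prostate cancer cells (ATCC) were maintained in DMEM with Glutamax plus 10% fetal bovine serum at 37 °C, humidified 5% CO2. They were exposed to compound for 4 days, and viability was then read by WST-8 colorimetric assay following the kit instructions.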

Take `C[C@H]1CC2(CCN(c3ccc(C(=O)N4CCN(C5CN(c6ccc7c(c6)C(=O)N(C6CCC(=O)NC6=O)C7=O)C5)CC4)cc3)CC2)CN1c1ccc(C#N)c(C(F)(F)F)c1` (stereo partly specified): the Activity in data set [1] is greater than 95%; in data set [2], greater than 90%; in [3], greater than 95%. The same compound registered a concentration at 6 h in data set [4] of 29 ng/mL. In [5], this compound registered a concentration at 3 h of 56 ng/mL. Further, the concentration at 1 h in data set [6] was found to be 31 ng/mL.
As a reminder, the inhibition is the drop in the measured response relative to a control, in per cent. Usually IC50 stands for the concentration that gives 50% inhibition. On to `N#Cc1ccc(N2CCC3(CCN(c4ccccc4)CC3)C2)cc1Cl`, for which the inhibition in data set [7] stood at 30%. The same compound had an IC50 at Androgen receptor greater than 1000 nM.
As for `N#Cc1ccc(N2CCC3(CCN(C(=O)c4ccccc4)CC3)C2)cc1Cl`, the IC50 on Androgen receptor is 1700 nM.
The same measure, in the same setting: with `CN1CCN(C(=O)c2ccc(N3CCC4(CC3)CCN(c3ccc(C#N)c(Cl)c3)C4)cc2)CC1` the figure was 78 nM.
For the compound `C[C@H]1CC2(CCN(c3ccc(C(=O)N4CCN(C5CN(c6ccc7c(c6)C(=O)N(C6CCC(=O)NC6=O)C7=O)C5)CC4)cc3)CC2)CN1c1cnc(C#N)c(C(F)(F)F)c1` (stereo partly specified), the results for the Activity in data set [1], in [2] and in data set [3] were greater than 95%, greater than 90% and greater than 95%, respectively. The concentration at 6 h in [4] was found to be 451 ng/mL. In data set [5], this compound had a concentration at 3 h of 678 ng/mL. In [6], the concentration at 1 h came to 571 ng/mL.
On to `C[C@H]1CC2(CCN(c3ccc(C(=O)N4CCN(C5CN(c6ccc7c(c6)C(=O)N(C6CCC(=O)NC6=O)C7=O)C5)CC4)cc3)CC2)CN1c1ccc(C#N)c(F)c1` (stereo partly specified), for which the Activity in [1] was greater than 95%; in [2] it was greater than 90%; in [3], greater than 95%. In [4], this compound registered a concentration at 6 h of 91 ng/mL. The compound further came in with a concentration at 3 h in [5] of 146 ng/mL. For the same compound, in data set [6], the concentration at 1 h worked out at 134 ng/mL.
In the case of `N#Cc1ccc(O[C@H]2CC[C@H](NC(=O)c3ccc(N4CCC(CN5CCN(c6cc7c(cc6F)C(=O)N(C6CCC(=O)NC6=O)C7=O)CC5)CC4)nn3)CC2)cc1Cl` (stereo partly specified) [BAVDEGALUTAMIDE], the Imax worked out at 90% in the data set with LNCaP and 88% in the data set with VCaP. The concentration at 24 h in data set [8] worked out at 70 ng/mL. The concentration at 6 h in data set [4] was determined as 110 ng/mL. Besides, in data set [5], the concentration at 3 h came to 124 ng/mL. For the same compound, the concentration at 1 h in [6] is 55 ng/mL.
With `N#Cc1ccc(N2CCC3(CCN(c4ccc(C(=O)N5CCN(C6CCN(c7ccc8c(c7)C(=O)N(C7CCC(=O)NC7=O)C8=O)CC6)CC5)cc4)CC3)C2)cc1Cl` (stereo unspecified), the Activity turned out to be 95% in data set [1], 24% in data set [2] and 74% in data set [3].
For `C[C@H]1CC2(CCN(c3ccc(C(=O)N4CCN(C5CCN(c6ccc7c(c6)C(=O)N(C6CCC(=O)NC6=O)C7=O)CC5)CC4)cc3)CC2)CN1c1ccc(C#N)c(Cl)c1` (stereo partly specified), the values for the Activity in data set [1], in [2] and in data set [3] were greater than 95%, greater than 90% and greater than 95%, respectively. Besides, the concentration at 6 h in data set [4] is 104 ng/mL. This compound registered a concentration at 3 h in [5] of 208 ng/mL. The same compound gave a concentration at 1 h in [6] of 238 ng/mL.
Consider `C[C@@H]1CC2(CCN(c3ccc(C(=O)N4CCN(C5CN(c6ccc7c(c6)C(=O)N(C6CCC(=O)NC6=O)C7=O)C5)CC4)cc3)CC2)CN1c1ccc(C#N)c(Cl)c1` (stereo partly specified), for which the figures for the Activity in data set [1], in data set [2] and in data set [3] were greater than 95%, 66% and 93%, respectively.
`CN1CCN(c2ccc(C(=O)N3CCC4(CC3)CCN(c3ccc(C#N)c(Cl)c3)C4)cc2)CC1` returned an IC50 on Androgen receptor of 800 nM.
